Screening data: PubChem BioAssay, Broad Institute
Shown are actives, neighbours in structure and some others; about 5.9% of the full set was active somewhere.
T cruzi growth-1: T. cruzi intracellular proliferation inhibitors, primary screen, cell-based, beta-gal Tulahuen parasites, NIH3T3 host, luminescence. 77,000 compounds, 5.9% hits. inhibition, % at 8.34 µM. T. cruzi beta-gal in NIH3T3, GalScreen luminescence, 90 h. AID 624255, 2012;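 active = mean inhibition above about 93%, with at least 55% of replicates each passing it, limit read from the data, passing the limit was not always enough; inconclusive = only one of those two conditions holds; inactive = neither condition holds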
Pf Dd2 growth: P. falciparum Dd2 growth inhibitors, primary screen, SYBR Green fluorescence, single dose replicates; 72 h; active compounds read low; activity change, % at 10 µM; 94,000 compounds, 2.3% hits; AID 1159554, 2015; in the data active = activity change below about -80%; inconclusive = no clear call, values can overlap the other calls
IDH1 mut inh: inhibitors of IDH1 R132H reductase, primary screen, biochemical, plate reader, single point; Isocitrate dehydrogenase [NADP] cytoplasmic (Homo sapiens), O75874; diaphorase/resazurin fluorescence, 60 min; inhibition, % at 10 µM; 70,000 compounds, 0.18% hits; AID 624101, 2012; in the data active = inhibition above about 34%; inconclusive = no clear call, values can overlap the other calls; inactive = below about 11%;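 note: 0% = DMSO and 100% = no enzyme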
Target sequence (O75874 whole entry R132H): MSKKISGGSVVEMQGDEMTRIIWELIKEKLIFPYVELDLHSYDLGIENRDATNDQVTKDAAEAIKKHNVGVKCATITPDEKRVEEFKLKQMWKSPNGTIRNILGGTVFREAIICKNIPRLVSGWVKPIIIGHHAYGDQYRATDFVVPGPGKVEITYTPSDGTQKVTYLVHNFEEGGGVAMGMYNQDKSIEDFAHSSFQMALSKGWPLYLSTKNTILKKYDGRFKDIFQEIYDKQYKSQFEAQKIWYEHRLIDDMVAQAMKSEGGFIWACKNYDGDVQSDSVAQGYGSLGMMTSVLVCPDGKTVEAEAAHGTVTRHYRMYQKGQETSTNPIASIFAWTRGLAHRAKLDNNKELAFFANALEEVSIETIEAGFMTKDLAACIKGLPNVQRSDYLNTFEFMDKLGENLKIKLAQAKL
GASC1 inh: inhibitors of GASC-1 (KDM4C) histone demethylase, primary screen, biochemical, single concentration HTS; Lysine-specific demethylase 4C (Homo sapiens), Q9H3R0; GST-KDM4C 2-372, H3K9me3 peptide, LANCE TR-FRET; inhibition, % at 12.5 µM; 96,000 compounds, 0.15% hits; AID 720574, 2013;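 active = mean replicate inhibition above about 25%, with at least 55% of replicates also reaching it, limit read from the data, passing the limit was not always enough; inconclusive = only one of those two conditions met; inactive = neither condition met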
Target sequence (Q9H3R0 2-372 limits assumed): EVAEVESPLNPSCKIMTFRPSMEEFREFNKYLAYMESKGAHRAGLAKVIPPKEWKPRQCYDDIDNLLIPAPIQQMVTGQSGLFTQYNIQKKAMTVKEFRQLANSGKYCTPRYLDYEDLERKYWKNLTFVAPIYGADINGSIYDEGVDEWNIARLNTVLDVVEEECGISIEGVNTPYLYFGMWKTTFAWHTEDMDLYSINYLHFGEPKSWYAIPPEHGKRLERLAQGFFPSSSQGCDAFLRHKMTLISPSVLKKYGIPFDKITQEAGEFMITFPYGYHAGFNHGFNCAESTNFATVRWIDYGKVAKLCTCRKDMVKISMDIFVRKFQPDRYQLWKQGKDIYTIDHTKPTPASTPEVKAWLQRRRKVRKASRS
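reagent = H3K9me3 peptide substrate, Fe(II), 2-oxoglutarate | system = GST-tagged GASC-1 (JMJD2C) catalytic fragment, aa 2-372 | amount = enzyme final amount 10 nM | read-out = Fall in 671/618 emission ratio as inhibition | medium = HEPES buffer, pH 7.5, plus ascorbate | schedule = 30 min reaction, 60 min detection, RT | measured by = LANCE TR-FRET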
T cruzi growth-2: T. cruzi intracellular proliferation inhibitors, confirmation, cell-based, NIH3T3 host, beta-gal parasite, luminescence, cherry-pick | 5,600 compounds, 72% hits | T. cruzi beta-gal in NIH3T3, GalScreen luminescence, 90 h | inhibition, % at 8.35 µM | shares compounds with T cruzi growth-1;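 active = mean replicate inhibition above about 95% and at least 55% of replicates individually reaching it, limit read from the data; inconclusive = only one of the two criteria is met; inactive = neither criterion is met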
T cruzi growth-3: inhibitors of intracellular T. cruzi replication, confirmation, NIH3T3 host cells, beta-gal parasites, cherry-pick, set 2 | shares compounds with T cruzi growth-1 | T. cruzi beta-gal in NIH3T3, GalScreen luminescence, 90 h | inhibition, % at 2.09 µM | 5,600 compounds, 21% hits | AID 651740, 2012;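 active = mean inhibition above about 95%, with at least 55% of replicates also reaching it, limit read from the data; inconclusive = meets just one of the two conditions; inactive = meets neither condition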;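 note: plate controls were neutral control median for no effect and positive control median for full effect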
NIH3T3 tox: cytotoxicity in mouse NIH/3T3 fibroblasts, confirmation, cytotoxicity control for T. cruzi proliferation inhibitor project, cell-based, cherry-pick, single point; 5,600 compounds, 14% hits; shares compounds with T cruzi growth-1; NIH/3T3 viability, CellTiter-Glo ATP luminescence, 90 h; cytotoxicity (signal decrease), % at 8.35 µM;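 active = mean signal decrease across replicates above about 35% based on untreated-well scatter, with enough replicates individually passing, limit read from the data; inconclusive = no rule stated though some were filed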;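 note: 0% = median of neutral control wells and 100% = median of positive control wells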
3T3 cytotox 2: NIH/3T3 fibroblast cytotoxicity, confirmation, cytotoxicity control, cell-based, cherry-pick, single point, set 2 | shares compounds with T cruzi growth-1 | NIH/3T3 viability, CellTiter-Glo ATP luminescence, 90 h | inhibition, % at 24.9 µM | 5,600 compounds, 56% hits;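 active = mean loss of cell viability signal at or above a set limit, and enough replicates individually reaching it; inconclusive = meets only the mean limit or only the replicate share; inactive = meets neither condition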;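 note: 0% = median of neutral control wells and 100% = median of positive control wells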
* marks the source's active call; other numbers are inactive results; ? = inconclusive; nt = not tested or not shown.

SMILES | T cruzi growth-1 | Pf Dd2 growth | IDH1 mut inh | GASC1 inh | T cruzi growth-2 | T cruzi growth-3 | NIH3T3 tox | 3T3 cytotox 2
C[C@@H]1CN([C@H](C)CO)C(=O)c2cc(NC(=O)Nc3cccc4ccccc34)ccc2O[C@H]1CN(C)Cc1ccc(Cl)c(Cl)c1 | 101.5* | 14.7 | 0.2 | -1.6 | 102.1* | 95.6* | 42.7* | 29.2*
COc1ccccc1CNC(=O)C[C@H]1C[C@H]2c3cc(NC(=O)Nc4ccc(C(F)(F)F)cc4)ccc3O[C@H]2[C@@H](CO)O1 | 122.9* | -32.7 | -0.1 | -0.1 | 105.3* | 65.3 | -9.1 | -1.5
C[C@H](CO)N1C[C@H](C)[C@H](CN(C)Cc2ccccc2)Oc2cc(C#Cc3ccccn3)ccc2S1(=O)=O | 106.8* | -78.1 | -0.1 | -5.8 | 108.8* | 89.8 | 3.9 | -7.2
C[C@@H]1CCCCO[C@@H](CN(C)CC2CCCCC2)[C@@H](C)CN([C@@H](C)CO)C(=O)c2cc(NC(=O)Cc3ccccc3)ccc2O1 | 58.2 | -49.3 | nt | -0.9 | nt | nt | nt | nt
COc1ccc(CN(C)C[C@@H]2OCCCC[C@@H](C)Oc3ccc(NC(=O)Nc4cccc5ccccc45)cc3C(=O)N([C@H](C)CO)C[C@H]2C)cc1 | 87.4 | -71.1 | 0.3 | nt | nt | nt | nt | nt
C[C@@H]1CN([C@H](C)CO)C(=O)c2cc(NC(=O)Nc3ccc(F)cc3)ccc2O[C@@H](C)CCCCO[C@H]1CN(C)S(=O)(=O)c1cccs1 | 33.4 | -71.5 | nt | -0.1 | nt | nt | nt | nt
O=C(Nc1ccc(F)cc1)N1C[C@@H]2[C@H](c3ccccc31)[C@@H](CO)N2C(=O)c1ccccn1 | 19.9 | 1.3 | nt | 4.6 | nt | nt | nt | nt
CS(=O)(=O)N1[C@@H](C#N)[C@H](c2ccc(C#CC3CCCC3)cc2)[C@@H]1CO | ? | 17.3 | nt | -2.1 | 80.3 | 16.0 | -11.3 | -1.4
COC(=O)C[C@@H]1CC[C@@H]2[C@@H](COc3ccc(NC(=O)c4ccc(OC)cc4)cc3C(=O)N2C)O1 | 12.2 | -4.5 | nt | -0.3 | nt | nt | nt | nt
COc1ccc(NC(=O)Nc2ccc3c(c2)C(=O)N([C@H](C)CO)C[C@H](C)[C@H](CN(C)S(=O)(=O)c2ccc(OC)cc2)OCCCC[C@H](C)O3)cc1 | ? | -44.7 | nt | 1.1 | 104.0* | 50.5 | 3.1 | 13.8
COc1ccc(S(=O)(=O)N2CCCCN3[C@H](CO)[C@H](c4ccc(C#CC(C)C)cc4)[C@@H]3C2)cc1 | 81.4 | 9.2 | nt | -0.2 | nt | nt | nt | nt
CCc1cnc(N2[C@H](CO)[C@@H](c3ccc(C#CC(C)C)cc3)[C@@H]2C#N)s1 | 98.9* | -41.5 | nt | -1.2 | 100.7* | 104.5* | -2.3 | 52.3*
O=C(Nc1ccccc1F)N1CCCCN2[C@H](CO)[C@@H](c3ccc(-c4cccnc4)cc3)[C@@H]2C1 | 55.0 | 7.2 | nt | 0.5 | nt | nt | nt | nt
COc1ccc(S(=O)(=O)Nc2ccc3c(c2)C(=O)N([C@H](C)CO)C[C@H](C)[C@@H](CN(C)Cc2ccc(Cl)c(Cl)c2)OCCCC[C@H](C)O3)cc1 | 63.3 | -62.3 | -0.7 | 0.0 | nt | nt | nt | nt
Cn1cnc(S(=O)(=O)N2CCCCN3[C@@H](CO)[C@@H](c4ccc(-c5ccccc5)cc4)[C@@H]3C2)c1 | 114.1* | 23.9 | nt | 1.6 | 4.7 | -12.2 | -15.3 | 39.7*
COc1ccccc1C#Cc1ccc2c(c1)O[C@H](CN(C)Cc1ccncc1)[C@@H](C)CN([C@@H](C)CO)S2(=O)=O | 127.5* | -77.0 | -0.5 | 0.8 | 92.6 | 98.3* | 73.9* | 104.0*
CCS(=O)(=O)N[C@H]1C=C[C@@H](CC(=O)O)O[C@@H]1CO | nt | 9.7 | nt | -0.7 | nt | nt | nt | nt
COc1cc(/C=C(/C#N)C(N)=O)cc(CSc2nc3ccccc3s2)c1O | nt | nt | -2.6 | nt | nt | nt | nt | nt
COc1ccc(CNC(=O)c2cc3c(c(-c4cccc(-c5ccc(C#N)cc5)c4)n2)[C@H](CCO)N([S@@](=O)C(C)(C)C)C3)cc1 | ? | -69.3 | 0.0 | -3.8 | 103.2* | 92.8 | 19.1 | 29.5*
COc1ccccc1CNC(=O)C[C@H]1C[C@@H]2c3cc(NC(=O)Nc4ccc(C(F)(F)F)cc4)ccc3O[C@@H]2[C@@H](CO)O1 | 140.5* | ? | 1.0 | -2.6 | 110.4* | 100.6* | 0.2 | 14.1
O=C(c1cccc(F)c1)N1CCCCN2[C@H](CO)[C@H](c3ccc(-c4cccnc4)cc3)[C@@H]2C1 | ? | 0.6 | nt | 0.1 | 103.2* | 94.5 | -3.6 | -17.2
C[C@H]1CN([C@@H](C)CO)C(=O)Cc2cc(N(C)C)ccc2O[C@@H]1CN(C)Cc1ccc(Cl)c(Cl)c1 | 128.0* | -30.2 | 0.0 | 0.6 | 115.7* | 61.1 | 2.9 | 100.5*
C=C(C)[C@@H]1CC=C(/C=N/NC(=O)CCCCCC(=O)Nc2ccccc2O)CC1 | nt | nt | -0.2 | nt | nt | nt | nt | nt
COc1ccc(NC(=O)Nc2cccc3c2O[C@@H](CN(C)Cc2ccc(C(=O)Nc4ccccc4N)cc2)[C@H](C)CN([C@H](C)CO)C3=O)cc1 | ? | -69.6 | nt | -0.7 | 94.4 | 86.1 | 14.0 | 65.4*
C[C@@H]1CCCCO[C@H](CN(C)Cc2ccc(Cl)c(Cl)c2)[C@@H](C)CN([C@@H](C)CO)C(=O)c2cc(NC(=O)Nc3ccc(F)cc3)ccc2O1 | 100.8* | -79.5 | 0.8 | -1.4 | 90.8 | 112.4* | -8.2 | 33.5*
COc1ccc(S(=O)(=O)N(C)C[C@H]2OCCCC[C@@H](C)Oc3ccc(NS(=O)(=O)c4cn(C)cn4)cc3C(=O)N([C@@H](C)CO)C[C@H]2C)cc1 | 103.2* | -48.3 | nt | -1.4 | 106.6* | 33.1 | -27.0 | -13.5
COc1ccc(S(=O)(=O)N(C)C[C@H]2OCCCC[C@@H](C)Oc3ccc(NC(=O)Nc4ccc(F)cc4)cc3C(=O)N([C@H](C)CO)C[C@H]2C)cc1 | ? | -79.5 | -2.0 | -2.8 | nt | nt | nt | nt
O=C(C[C@H]1CC[C@@H]2[C@H](COC[C@@H](O)CN2CCC(F)(F)F)O1)NCC1CCCCC1 | 107.5* | 13.0 | nt | -0.7 | 32.3 | 6.0 | 21.3 | 23.7
CCCC#Cc1ccc2c(c1)O[C@@H](CN(C)C(=O)NCCC)[C@@H](C)CN([C@@H](C)CO)S2(=O)=O | -50.9 | -39.7 | -0.4 | 0.2 | nt | nt | nt | nt
Cc1cccc(-c2ccc([C@H]3[C@@H](CO)N4CCCCN(CCC(F)(F)F)C[C@@H]34)cc2)c1 | ? | -35.8 | nt | 1.1 | 94.1 | 84.0 | 44.9* | 105.2*
